In brackets after ≈: the same amount, converted by molar mass.
Assays:
Enterovirus C = test: (§1) Minimum inhibitory concentration against polio virus 1 in HeLa cell cultures; type: functional
Summary of the method: (§2)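 Confluent HeLa, Vero or primary rabbit kidney cell cultures in microtiter trays are inoculated with 100 CCID50 of virus. After 1 h adsorption, residual virus is removed and cells are incubated with varying compound concentrations. Cytopathogenicity is recorded once it is complete in untreated virus-infected controls. MIC is the concentration inhibiting virus-induced cytopathogenicity.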

Homo sapiens = species on record: Homo sapiens; test: Cytotoxic dose against uninfected human MT-4 cell; type: functional; settings: MT4, read-out: CD50 (the source's name)
Summary of the method: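 Cytotoxicity counterpart of the HIV assay: uninfected human MT-4 lymphocytes exposed to the compounds. CD50 is the dose that reduces viability of these uninfected cells by 50%.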

Coxsackievirus = test: (§3) Minimum inhibitory concentration against Coxsackie virus B4 in Vero cell cultures; type: functional; summary of the method: as §2
[1] = tested on: Human immunodeficiency virus 1; test: Effective dose against HIV-1 induced cytopathogenicity in human MT-4 cell.; type: functional; settings: Human immunodeficiency virus 1, MT4; read-out: ED50 (the source's name)
Summary of the method: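 HIV (HTLV-III_B) is taken from the culture supernatant of a persistently infected HUT-78 line. Human MT-4 lymphocytes are infected and the assay scores inhibition of virus-induced cytopathogenicity. ED50 is the dose giving 50% protection of MT-4 cells against the viral cytopathic effect.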

[2] = tested on: Moloney murine sarcoma virus; test: In vitro effective dose against Moloney murine sarcoma virus induced transformation of C3H embryo fibroblast cells.; type: functional; settings: read-out: ED50 (the source's name)
Summary of the method: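 C3H mouse embryo cells are seeded at 20 000 cells/mL per well and grown 24 h. They are infected with 80 foci-forming units of Moloney MSV for 90 min, then given fresh medium with varying compound concentrations. Transformation is examined microscopically after 6-7 days. ED50 is the dose giving a 50% reduction in transformation.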

[3] = tested on: Vesicular stomatitis virus; test: Minimum inhibitory concentration against Vesicular stomatitis virus in primary rabbit kidney cell cultures; type: functional; summary of the method: as §2
Human respirovirus 3 = test: (§4) Minimum inhibitory concentration against parainfluenza 3 virus in Vero cell cultures; type: functional; summary of the method: as §2
[4] = (§5) Minimum cytotoxic concentration in primary rabbit kidney cell cultures; type: cell-based, Oryctolagus cuniculus; settings: primary rabbit kidney cells
[5] = (§6) Minimum cytotoxic concentration in HeLa cell cultures; type: cell-based; settings: human, HeLa cells
[6] = In vitro minimum cytotoxic concentration in C3H embryo fibroblast cells.; type: functional; settings: Mus musculus
Summary of the method: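 Minimal cytotoxic concentration in C3H mouse embryo cells, run in the same 48-well setup as the MSV transformation assay: the concentration producing microscopically visible alteration of cell morphology.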

Sindbis virus = test: Minimum inhibitory concentration against Sindbis virus in Vero cell cultures; type: functional; summary of the method: as §2
[7] = (§7) Minimum cytotoxic concentration in Vero cell cultures; type: cell-based; settings: chlorocebus sabaeus, Vero cells
[8] = tested on: Vesicular stomatitis virus; test: (§8) Minimum inhibitory concentration against Vesicular stomatitis virus in HeLa cell cultures; type: functional; summary of the method: as §2
Reovirus sp. = test: (§9) Minimum inhibitory concentration against reovirus in Vero cell cultures; type: functional; summary of the method: as §2
Semliki Forest virus = test: Minimum inhibitory concentration against forest virus in Vero cell cultures; type: functional; summary of the method: as §2
Coxsackievirus B4 [9] = test: (§10) Minimum inhibitory concentration against Coxsackie virus B4 in HeLa cell cultures; type: functional; settings: Enterovirus B; summary of the method: as §2
HeLa [10] = test: as §1; type: functional; settings: Homo sapiens; summary of the method: as §2
Coxsackievirus B4 [11] = test: as §3; type: functional; settings: Enterovirus B; summary of the method: as §2
Vaccinia virus = test: Minimum inhibitory concentration against Vaccinia virus in primary rabbit kidney cell cultures; type: functional; settings: Orthopoxvirus vaccinia; summary of the method: as §2
[12] = inimum cytotoxic concentration in Vero cell cultures; type: cell-based; settings: chlorocebus sabaeus, Vero cells
HeLa [13] = test: as §8; type: functional; settings: Homo sapiens; summary of the method: as §2
[14] = tested on: Mammalian orthoreovirus 1; test: as §9; type: functional; summary of the method: as §2
HeLa [15] = test: as §10; type: functional; settings: Homo sapiens; summary of the method: as §2
Vero [16] = test: as §4; type: functional, Human respirovirus 3; settings: Chlorocebus sabaeus; summary of the method: as §2
Oryctolagus cuniculus = species on record: Oryctolagus cuniculus; test: as §5; type: functional
HeLa [17] = test: as §6; type: functional; settings: Homo sapiens
Vero [18] = test: as §7; type: functional; settings: Chlorocebus sabaeus

SMILES | CC50 (Homo sapiens) | EC50 [1] | EC50 [2] | MIC [3] | MIC (Human respirovirus 3) | MCC [4] | MCC [5] | MCC [6] | MIC (Sindbis virus) | MIC (Semliki Forest virus) | MIC (HeLa [10]) | MIC (Coxsackievirus B4 [11]) | MIC (Vaccinia virus) | MIC (HeLa [13]) | MIC [14] | MIC (HeLa [15]) | further results
N#C[C@H]1[C@@H](O)[C@H](n2cnc3c(N)ncnc32)O[C@@H]1CO | 3.8 µM | > 1.6 µM | 8.5 µg/mL (≈ 30.8 µM) | > 400 µg/mL | > 100 µg/mL | > 400 µg/mL | > 200 µg/mL | > 40 µg/mL | 10 µg/mL (≈ 36.2 µM) | 20 µg/mL (≈ 72.4 µM) |  |  |  |  |  |  | MIC (Enterovirus C): > 100 µg/mL; MIC (Coxsackievirus): > 100 µg/mL; MCC [7]: 100 µg/mL; MIC [8]: > 100 µg/mL; MIC (Reovirus sp.): > 40 µg/mL; MIC (Coxsackievirus B4 [9]): 200 µg/mL (≈ 724 µM)
CC(C)(C)[Si](C)(C)OC[C@H]1O[C@@H](n2cnc3c(N)ncnc32)[C@H](O[Si](C)(C)C(C)(C)C)[C@H]1C#N | 25 µM | > 16 µM | 16 µg/mL (≈ 31.7 µM) | > 40 µg/mL | > 10 µg/mL | > 100 µg/mL | > 100 µg/mL | 80 µg/mL | 20 µg/mL (≈ 39.6 µM) | > 40 µg/mL | > 40 µg/mL | 20 µg/mL (≈ 39.6 µM) | > 40 µg/mL | > 40 µg/mL | > 10 µg/mL | > 40 µg/mL | MCC [12]: > 40 µg/mL
Nc1ncnc2c1ncn2C[C@H](O)CO [(S)-DHPA] |  |  |  | 20 µg/mL (≈ 95.6 µM) |  |  |  |  | > 400 µg/mL | > 400 µg/mL | > 400 µg/mL | 100 µg/mL (≈ 478 µM) | 20 µg/mL (≈ 95.6 µM) | > 400 µg/mL | 7 µg/mL (≈ 33.5 µM) | 2 µg/mL (≈ 9.56 µM) | MIC (Vero [16]): 150 µg/mL (≈ 717 µM); MCC (Oryctolagus cuniculus): ≥ 400 µg/mL; MCC (HeLa [17]): > 400 µg/mL; MCC (Vero [18]): 400 µg/mL

Source: ChEMBL document CHEMBL1124622, “Synthesis and antiviral activity of 3'-C-cyano-3'-deoxynucleosides” (J Med Chem, 1989)
